Test [1] relates to BMDM. Briefly: Induction of CXCL2 mRNA up-regulation in mouse BMDM at 20 ug/ml after 3 hrs by qRT-PCR analysis. It is filed as functional. The gist of the method:
(§1)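 Murine BMDMs stimulated with peptide, then target mRNA quantified by qRT-PCR. Expression normalized to GAPDH, with untreated cells set to 1.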

Test [2] has as its system BMDM. Put plainly: Induction of CCL7 mRNA up-regulation in mouse BMDM at 20 ug/ml after 3 hrs by qRT-PCR analysis. The class given is functional. The gist of the method: as §1
Test [3] has as its system BMDM. Briefly: Induction of CCL4 mRNA up-regulation in mouse BMDM at 20 ug/ml after 3 hrs by qRT-PCR analysis. The class given is functional. The method in brief:
as §1

Test [4] concerns Mus musculus. Put plainly: Stimulation of innate immune response in Kunming mouse infected with Pseudomonas aeruginosa ATCC 27853 assessed as reduction of bacterial burden in peritoneal lavage by measuring survival rate at 10 mg/kg, ip administered 5 hrs before bacterial infection measured up to 7 days. The class given is functional, organism-based. The arrangement: dose 10 mg/kg. The gist of the method:
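Peptide at 10 mg/kg ip was given 5 h before ip challenge with E. coli 25922 (2.5 × 10^8 CFU), P. aeruginosa 27853 (8 × 10^7 CFU) or S. aureus 25923 (2 × 10^8 CFU) per mouse. Viable bacteria were counted in peritoneal lavage collected in 2 mL of cold saline (n = 7, 6 and 8 respectively; unpaired t test). Survival was recorded for up to 7 days.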

For test [5], the system named is Mus musculus. Put plainly: Stimulation of innate immune response in Kunming mouse assessed as protection against drug-resistant Escherichia coli-induced mortality by measuring survival rate at 10 mg/kg, ip administered 5 hrs before bacterial infection measured up to 7 days. It is filed as functional. The settings on record: route intraperitoneal. The method in brief:
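Female Kunming mice (18−22 g) were dosed ip in sterile saline at 10 mg/kg, 5 h before ip challenge with clinical drug-resistant isolates: E. coli (n = 12), P. aeruginosa (n = 10) or S. aureus (n = 15). Survival was recorded for up to 7 days, with checks every 6 h and euthanasia by CO2 at the humane end point.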

The test system of test [6] is Mus musculus. Briefly: Stimulation of innate immune response in ip dosed Kunming mouse assessed as protection against Escherichia coli ATCC 25922-induced mortality by measuring survival rate measured up to 7 days. The class given is functional, organism-based. The gist of the method:
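Kunming mice were challenged ip with E. coli 25922 at 2.5 × 10^8 CFU/mouse (n = 10). A single ip dose of peptide, from 1 to 10 mg/kg in sterile saline, was given 5 h before infection. Survival was followed for up to 7 days and compared by log-rank test.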

For test [7], the system named is Mus musculus. Briefly: Stimulation of innate immune response in Kunming mouse assessed as protection against Escherichia coli ATCC 25922-induced mortality by measuring survival rate at 10 mg/kg, ip administered 3 hrs after bacterial infection measured up to 7 days. It is filed as functional, organism-based. Also on record: dose 10 mg/kg. The gist of the method: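 Female Kunming mice were challenged ip with E. coli 25922 at 2.5 × 10^8 CFU/mouse (n = 10). Peptide at 10 mg/kg in sterile saline was given ip at −24 h or +3 h relative to inoculation. Mice were monitored every 6 h and mortality was recorded for up to 7 days, with humane end points. Survival curves were compared by log-rank test.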

For test [8], the target named is Transcription factor p65 (Mus musculus) (UniProt Q04207). Briefly: Activation of NFkappaB in mouse BMDM assessed as degradation of IkappaBalpha at 10 ug/ml after 15 to 30 mins by Western blotting. The gist of the method:
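BMDMs (bone marrow cells grown in RPMI 1640 with 10% FCS and 20% L929-conditioned medium) stimulated, then lysates run on 10% SDS-PAGE and transferred to PVDF. Membranes blocked with 5% BSA and probed with phospho-ERK1/2 and total ERK1/2 antibodies, or with anti-IκBα. HRP anti-rabbit secondary, chemiluminescent detection.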

Test [9] in a line: Increase of CXCL2 production in mouse BMDM after 6 hrs by ELISA in presence of JNK inhibitor SP600125. The class given is functional.
In test [10] the test system is BMDM. Briefly: Increase of CXCL2 production in mouse BMDM after 6 hrs by ELISA in presence of KN-62. It is filed as functional.
In test [11] the test system is BMDM. Briefly: Increase of CXCL2 production in mouse BMDM after 6 hrs by ELISA in presence of WRW4. The class given is functional.
The subject of test [12] is BMDM. Briefly: Increase of CXCL2 production in mouse BMDM after 6 hrs by ELISA in presence of pertussis toxin. It is filed as functional. The method in brief:
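BMDMs (bone marrow cells in RPMI 1640 with 10% FCS and 20% L929-conditioned medium) were preincubated 30 min with pertussis toxin (100 ng/mL), then stimulated with peptide for 6 h. CXCL2 in the supernatant was measured by ELISA. Mean ± SEM from three independent experiments, unpaired t test.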

The subject of test [13] is RAW264.7. Briefly: Inhibition of PGN-induced TNFalpha production in mouse RAW264.7 cells 2 to 50 ug/ml after 6 hrs by ELISA. It is filed as functional, cell-based.
In test [14] the test system is RAW264.7. Put plainly: Inhibition of LPS-induced TNFalpha production in mouse RAW264.7 cells 2 to 50 ug/ml after 6 hrs by ELISA. It is filed as functional, cell-based.
Test [15] deals with Mus musculus. Put plainly: Stimulation of innate immune response in bacteria infected Kunming mouse assessed as eradicate invading bacteria at 10 mg/kg, ip after 8 hrs. It is filed as functional, organism-based. The arrangement: dose 10 mg/kg.
Test [16] concerns Mus musculus. Put plainly: Stimulation of innate immune response in Kunming mouse assessed as increase of monocytes/macrophages in peritoneal lavage at 10 mg/kg, ip after 5 hrs. It is filed as functional, organism-based. The arrangement: dose 10 mg/kg. The method in brief:
(§2)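 Female Kunming mice were given peptide ip at 10 mg/kg. At 5 h, peritoneal cells were recovered by lavage with 2 mL PBS and counted. Cells were stained with anti-F4/80-PE and GR1-FITC for 30 min at room temperature and typed by flow cytometry: neutrophils GR1+/F4/80−, resident monocytes/macrophages GR1−/F4/80+, inflammatory monocytes GR1+/F4/80+. Data are mean ± SD from three mice, unpaired t test.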

The test system of test [17] is Mus musculus. Put plainly: Stimulation of innate immune response in Kunming mouse assessed as increase of leukocytes in peritoneal lavage at 10 mg/kg, ip after 5 hrs. It is filed as functional, organism-based. The arrangement: dose 10 mg/kg. The gist of the method:
as §2

In test [18] the test system is Mus musculus. Briefly: Stimulation of innate immune response in Kunming mouse infected with Pseudomonas aeruginosa ATCC 27853 assessed as effect on IL-6 production in peritoneal lavage at 10 mg/kg, ip after 5 hrs by ELISA. Also on record: dose 10 mg/kg. It is filed as functional, organism-based.
In test [19] the test system is Mus musculus. Briefly: Stimulation of innate immune response in Kunming mouse assessed as increase of TNFalpha level in peritoneal lavage at 10 mg/kg, ip after 5 hrs. It is filed as functional, organism-based. The arrangement: dose 10 mg/kg. The method in brief:
(§3)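 Female Kunming mice (18−22 g) received a single ip injection of peptide at 10 mg/kg in sterile saline. Peritoneal lavage was collected in 2 mL of cold sterile saline 5 h later, and cytokines and chemokines were measured by ELISA. Data are mean ± SD from four mice, compared by unpaired t test.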

For test [20], the system named is Mus musculus. Briefly: Stimulation of innate immune response in Kunming mouse assessed as increase of IL-10 level in peritoneal lavage at 10 mg/kg, ip after 5 hrs. It is filed as functional, organism-based. The arrangement: dose 10 mg/kg. The method in brief: as §3
The test system of the next test is THP-1. Put plainly: Increase of cytokine production in PMA-differentiated human THP1 cells by ELISA. It is filed as functional, cell-based.
The nature of test [21]: Increase of IL-1Ra protein level in mouse BMDM at 10 ug/ml after 18 hrs by ELISA. The class given is functional. The gist of the method: (§4)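 Bone marrow-derived macrophages (RPMI 1640, 10% FCS, 20% L929-conditioned medium) stimulated with peptide for 18 h. Cytokines and chemokines in culture supernatant quantified by sandwich ELISA. Mean ± SD from three independent experiments, unpaired t test.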

Test [22] can be described thus: Increase of CXCL1 protein level in mouse BMDM at 10 ug/ml after 18 hrs by ELISA. The class given is functional. The method in brief:
as §4

Each structure is given as a SMILES string. Activity calls are given as the source filed them. The rule behind the calls is not given here. Peptide text beside a SMILES is read from it.

Sequence of Transcription factor p65 (Mus musculus) (Q04207 whole entry): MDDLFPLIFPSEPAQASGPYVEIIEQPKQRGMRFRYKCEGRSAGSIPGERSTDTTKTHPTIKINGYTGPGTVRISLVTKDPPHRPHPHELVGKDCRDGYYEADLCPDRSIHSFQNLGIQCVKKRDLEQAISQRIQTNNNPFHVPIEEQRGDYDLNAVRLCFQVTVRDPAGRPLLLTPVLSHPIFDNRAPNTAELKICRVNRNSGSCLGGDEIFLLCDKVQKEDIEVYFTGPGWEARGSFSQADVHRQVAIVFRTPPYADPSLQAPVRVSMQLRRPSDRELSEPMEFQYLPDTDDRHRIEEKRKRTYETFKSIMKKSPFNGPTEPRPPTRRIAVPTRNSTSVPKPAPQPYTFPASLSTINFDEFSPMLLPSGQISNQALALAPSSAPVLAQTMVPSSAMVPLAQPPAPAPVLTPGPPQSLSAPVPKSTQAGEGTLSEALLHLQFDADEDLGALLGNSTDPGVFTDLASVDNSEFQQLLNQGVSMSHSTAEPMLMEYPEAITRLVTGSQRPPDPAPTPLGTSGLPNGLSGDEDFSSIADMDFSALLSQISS

As to `CC[C@H](C)[C@H](NC(=O)[C@@H](NC(=O)[C@H](CCCNC(=N)N)NC(=O)[C@@H]1CCCN1C(=O)[C@H](CCCCN)NC(=O)[C@H](CCCCN)NC(=O)[C@H](Cc1ccccc1)NC(=O)[C@H](Cc1ccccc1)NC(=O)[C@H](CCCCN)NC(=O)[C@H](CCCCN)NC(=O)[C@H](C)NC(=O)[C@H](CCCNC(=N)N)NC(=O)[C@H](CCCCN)NC(=O)[C@H](CCCCN)NC(=O)[C@@H](NC(=O)[C@H](CO)NC(=O)[C@H](CC(N)=O)NC(=O)[C@H](CCCCN)NC(=O)[C@H](CC(C)C)NC(=O)[C@H](CCCCN)NC(=O)[C@H](CCCCN)NC(=O)[C@H](Cc1ccccc1)NC(=O)[C@H](Cc1ccccc1)NC(=O)[C@@H](N)CCCCN)C(C)C)C(C)C)C(=O)NCC(=O)N[C@H](C(=O)N[C@@H](CO)C(=O)N[C@H](C(=O)N1CCC[C@H]1C(=O)N[C@@H](Cc1ccccc1)C(=O)O)[C@@H](C)CC)C(C)C` (H-KFFKKLKNSVKKRAKKFFKKPRVIGVSIPF-OH), the result in the test with BMDM [1], with BMDM [2], in the test with BMDM [3], in the test with Mus musculus [4], in the test with Mus musculus [7] and in the test on BMDM [10] was Active. The result with BMDM [11], in the test with Mus musculus [16], in the test on Mus musculus [17], with Mus musculus [20] and in the test with THP-1 was Active. The survival at 10 mg/kg in the test with Mus musculus [5] came to 92.5%. Moreover, the Activity entry is “Dose-dependent effect” in the test on Mus musculus [6], 952 pg/mL in [9], 232 pg/mL in test [21] and 269 pg/mL in test [22]. Also, the outcome (in test [8]; in the test with BMDM [12]; with Mus musculus [15]; with Mus musculus [18]; with Mus musculus [19]) was inactive. Also, the inhibition result in the test with RAW264.7 [13] was “inactive”. Also, the inhibition result in the test on RAW264.7 [14] is “Active”.
